Where two headings read alike, the source gives them in different places. Blank lines part the entries; values can stand above or below the molecule they belong to.
Legend:
MIN6 cells [1] = test: Insulin secretion assay; assay type: cell-based, mouse; conditions: for EC50: read-out: EC50 insulin secretion, 1 h, n=3
Method in brief: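 Cells were seeded at 40,000/well and cultured 48 h in DMEM at 37°C, then preincubated 1 h in KRBB with 3.3 mM glucose and 0.3% albumin. Secretion was stimulated 1 h at 37°C in KRBB with 16.7 mM glucose (or a glucose series) ± agonist, with or without P2Y1/P2Y13 antagonists (30 μM) or a P2Y6 antagonist (10 μM). Insulin was measured by ELISA against a mouse insulin standard; n=3.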

P2Y1 receptor = P2Y1 receptor (Mus musculus, UniProt P49650); test: Competition binding against [125I]MRS2500 in MIN6 cell membranes
P2Y6 = conditions: read-out: EC50 PLC activation; P2Y6, transfected astrocytoma cells; cited from earlier work
P2Y4 = conditions: read-out: EC50 PLC activation; P2Y4, transfected astrocytoma cells; cited from earlier work
MIN6 cells [2] = test: TNF-α induced apoptosis, HO342/PI nuclei staining, fluorescence microscopy; assay type: cell-based, mouse; conditions: TNF-α 50 ng/ml; for nuclei/cells double stained with HO342 and PI: agonist 10 μM where present
Method in brief: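 MIN6 cells were grown 48 h on coverslips, then moved to DMEM with 5% FBS. Cells were pretreated 30 min with 10 μM agonist, which stayed present, then given TNF-α 50 ng/ml (16 h per methods; legend gives staining after 24 h); PBS alone was the negative control. Staining used PI 10 μg/ml plus HO342 20 μg/ml for 10 min, viewed by fluorescence microscopy at 365 nm excitation. Condensed or fragmented blue, pink or red nuclei were scored apoptotic.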

MIN6 cells [3] = test: Inositol phosphate; assay type: cell-based, mouse; conditions: read-out: EC50 accumulation of intracellular IP3; 30 min at 37°C, 20 mM lithium chloride, n=3
Method in brief: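 MIN6 cells were grown to 80% confluence with myo-[3H]-inositol (2 μCi/ml) for 48 h. They were then exposed to P2Y ligand or buffer with 20 mM LiCl for 30 min at 37°C. The reaction was stopped with cold 20 mM formic acid, and supernatants were neutralized with NH4OH. Samples went through AG1-X8 anion exchange, with total IP3 eluted by 1 M ammonium formate/0.1 M formic acid and counted by scintillation; n=3.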

P2Y2 = conditions: read-out: EC50 PLC activation; P2Y2, transfected astrocytoma cells; cited from earlier work
MIN6 cells [4] = test: TNF-α induced apoptosis, PI flow cytometry; assay type: cell-based, mouse; conditions: TNF-α 50 ng/ml, 24 h; for cell death (sub-G1 peak): agonist pretreatment where present
Method in brief: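 Cells were grown in 6-well plates, pretreated with agonist (10 μM, 30 min, kept present), and exposed to TNF-α 50 ng/ml. At 24 h after induction, cells were trypsinized, stained with PI (10 μg/ml) for 30 min, and analyzed by flow cytometry. Cell death was scored as the percentage of cells with sub-G1 DNA content.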

mouse P2Y1 receptor = mouse P2Y1 receptor (Mus musculus, UniProt P49650); test: Saturation binding of [125I]MRS2500 in MIN6 cell membranes; conditions: n=3
Method in brief: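 Membranes came from MIN6 cells at 80% confluence: homogenized, cleared at 100 × g for 5 min, Polytron-homogenized in 50 mM Tris-HCl pH 7.4, and pelleted at 20,000 × g for 20 min at 4°C. They were incubated with 0.2–7.2 nM [125I]MRS2500 in 50 mM Tris, MgCl2, pH 7.4, for 60 min at 4°C. Nonspecific binding used 10 μM unlabelled ligand. Bound ligand was collected on GF/B filters; Bmax was expressed per mg protein (BCA) and KD from saturation/Scatchard analysis; n=3.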

[5] = against [125I]MRS2500, MIN6 cell membranes, mean ± s.e.m. of three experiments

P2Y1 receptor, sequence (P49650 whole entry): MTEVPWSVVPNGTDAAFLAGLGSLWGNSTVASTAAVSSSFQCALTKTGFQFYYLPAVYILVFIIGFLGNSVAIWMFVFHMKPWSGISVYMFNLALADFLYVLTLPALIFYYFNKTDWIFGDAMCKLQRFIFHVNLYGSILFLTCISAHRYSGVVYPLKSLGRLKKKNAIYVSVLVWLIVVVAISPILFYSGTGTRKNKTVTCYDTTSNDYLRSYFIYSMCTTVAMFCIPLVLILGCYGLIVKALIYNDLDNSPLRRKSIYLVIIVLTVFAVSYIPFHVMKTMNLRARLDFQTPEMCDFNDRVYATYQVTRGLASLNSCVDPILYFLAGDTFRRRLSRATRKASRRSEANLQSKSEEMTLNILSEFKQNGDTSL
mouse P2Y1 receptor, sequence (P49650 whole entry): as above

Ki (P2Y1 receptor; [5]): 335 ± 3.9 nM
Molecule: Nc1ncnc2c1ncn2[C@@H]1O[C@H](COP(=O)(O)OP(=O)(O)O)[C@@H](O)[C@H]1O [ADP]
effect on insulin release (MIN6 cells [1]; agonist 10 μM, 16.7 mM glucose): stimulated insulin release | concentration at which insulin secretion was maximal (MIN6 cells [1]; concentration response studies, 16.7 mM glucose): 10 µM

Ki (P2Y1 receptor; [5]): 6.86 ± 0.12 nM
Molecule: CNc1nc(Cl)nc2c1ncn2[C@H]1C[C@H](OP(=O)(O)O)[C@]2(COP(=O)(O)O)C[C@H]12 [MRS2279, 2-chloro-N^6-methyl-(N)-methanocarba-2′-deoxyadenosine-3′,5′-bisphosphate]

EC50 (MIN6 cells [1]; 16.7 mM glucose): 25.8 ± 5.6 nM
Molecule: CSc1nc(N)c2ncn(C3CC(O)C4(COP(=O)(O)OP(=O)(O)O)CC34)c2n1 (stereo not drawn) [MRS2365, (N)-methanocarba-2′-deoxy-2-methylthio-adenosine-5′-diphosphate]

Ki (P2Y1 receptor; [5]): 2.92 ± 0.21 nM
Molecule: CNc1nc(I)nc2c1ncn2[C@H]1C[C@H](OP(=O)(O)O)[C@]2(COP(=O)(O)O)C[C@H]12 [MRS2500, 2-iodo-N^6-methyl-(N)-methanocarba-2′-deoxyadenosine-3′,5′-bisphosphate]

Bmax (mouse P2Y1 receptor): 307±22 fmol receptor per mg protein | Kd (mouse P2Y1 receptor; saturation binding, 60 min at 4° C): 4.74 ± 0.47 nM
Molecule: CNc1nc(I)nc2c1ncn2[C@H]1C[C@H](OP(=O)(O)O)[C@]2(COP(=O)(O)O)C[C@H]12 [[^125I]MRS2500]

Second part, the molecule before the results:

Molecule: CNc1ncnc2c1ncn2[C@H]1C[C@H](OP(=O)(O)O)[C@@H](COP(=O)(O)O)O1 [MRS2179, N^6-methyl-2′-deoxyadenosine-3′,5′-bisphosphate]
Ki (P2Y1 receptor): 49.8 ± 0.23 nM

Molecule: S=C=Nc1cccc(NC(=S)NCCCCNC(=S)Nc2cccc(N=C=S)c2)c1 [MRS2578]
effect of antagonist on insulin secretion induced by Up3U (MIN6 cells [1]; antagonist 10 μM, Up3U 10 μM): significantly blocked

Molecule: O=c1ccn([C@@H]2O[C@H](COP(=O)(O)OP(=O)(O)OP(=O)(O)OC[C@@H]3O[C@@H](n4ccc(=O)[nH]c4=O)C(O)[C@@H]3O)[C@H](O)C2O)c(=O)[nH]1 (stereo partly drawn) [Up3U, P^1,P^4-di(uridine 5′-)triphosphate]
EC50 (P2Y6): 270 ± 70 nM | EC50 (P2Y4): 870 ± 110 nM | cells homogeneously stained only with HO342 (MIN6 cells [2]; agonist 10 μM): more than 80% | cytoprotection against TNF-α induced apoptosis (microscopy) (MIN6 cells [2]; agonist 10 μM pretreatment): significant cytoprotection | nuclei/cells double stained with HO342 and PI (MIN6 cells [2]): ~ 10% | effect on insulin secretion at low glucose (MIN6 cells [1]; 3.3 mM glucose, data not shown): did not show any significant effect | increase in insulin secretion compared with glucose alone (MIN6 cells [1]; agonist 10 μM, 35 mM glucose): 2 fold | EC50 (MIN6 cells [1]; 16.7 mM glucose): 30.7 ± 12.7 nM | EC50 (MIN6 cells [3]): 29 ± 7.3 nM | EC50 (P2Y2): 1310 ± 210 nM | reduction of cell death compared to TNF-α alone (MIN6 cells [4]; agonist pretreatment): significant reduction in cell death | cell death (sub-G1 peak) (MIN6 cells [4]): 25%

Molecule: TNF-α
nuclei/cells double stained with HO342 and PI (MIN6 cells [2]): 30-40% | cell death (sub-G1 peak) (MIN6 cells [4]): 54%

From publication PMC2864154 (Biochemical pharmacology, 2010)
